Reference: ChEMBL document CHEMBL3400098, “Aza follow-ups to BI 207524, a thumb pocket 1 HCV NS5B polymerase inhibitor. Part 1: Mitigating the genotoxic liability of an aniline metabolite” (Bioorg Med Chem Lett, 2015)
Each block holds one molecule with its values, some of them ahead of it.

How the values were obtained:
Hepatitis C virus [1] = test: Antiviral activity against Hepatitis C virus genotype 1b infected in human Huh cells assessed as inhibition of viral replication by luciferase reporter assay; type: functional, cell-based, Hepacivirus hominis
Procedure, shortened: (§1)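 HCV replicon EC50 determined in duplicate, using either a GT1b luciferase reporter read-out or RT-PCR quantification of replicon RNA.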

[2] = Inhibition of Hepatitis C virus genotype 1b C-terminal truncated NS5B RNA dependent RNA polymerase delta21 expressed in Escherichia coli by scintillation proximity assay; set-up: species or system Hepatitis C virus subtype 1b
Procedure, shortened: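 Biochemical polymerase inhibition using a C-terminally truncated GT1b NS5BΔ21 construct. Values are the mean of duplicate measurements (n ≥ 2).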

[3] = Cytotoxicity against human HuH7 cells assessed as reduction in cell viability by MTT assay; type: cell-based; settings: Huh-7 cells, read-out: TC50 (the source's name)
Procedure, shortened: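 Cytotoxicity (TC50) measured by MTT read-out in the Huh-7 cell line.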

Hepatitis C virus [4] = test: Antiviral activity against Hepatitis C virus genotype 1a infected in human Huh cells assessed as inhibition of viral replication by RT-PCR-based replicon assay; type: functional, cell-based, Hepacivirus hominis; settings: subtype 1a; procedure, shortened: as §1
[5] = Half life in human liver microsomes at 2 uM; type: ADME
Procedure, shortened: (§2)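 Stability in liver microsomes with 2 µM initial compound concentration; half-life recorded.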

[6] = Half life in rat liver microsomes at 2 uM; type: ADME; procedure, shortened: as §2
[7] = Permeability from apical to basolateral side of human Caco2 cells; type: ADME, cell-based; settings: Caco-2, read-out: permeability
Procedure, shortened: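 Caco-2 permeability measured in the apical-to-basolateral direction, reported in cm/s.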

[8] = Plasma concentration in rat at 4 mg/kg, po as cassette dosing measured at 1 hr post dose; type: ADME, organism-based; set-up: dose 4 mg/kg, route oral
Procedure, shortened: (§3)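 Cassette dosing: a mixture of 4 compounds, each at 4 mg/kg, given orally to 2 fasted rats in 0.5% methylcellulose, 0.3% Tween-80 and 1% NMP. Plasma sampled at 1 and 2 h. Liver/plasma ratio determined at 2 h.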

[9] = Plasma concentration in rat at 4 mg/kg, po as cassette dosing measured at 2 hrs post dose; type: ADME, organism-based; set-up: dose 4 mg/kg, route oral; procedure, shortened: as §3
[10] = Lipophilicity, log D of the compound at pH 7.4; type: physicochemical; settings: buffer
[11] = Ratio of drug up take in liver to plasma of rat at 4 mg/kg, po as cassette dosing measured at 2 hrs post dose; type: ADME, organism-based; set-up: dose 4 mg/kg, route oral; procedure, shortened: as §3
Salmonella typhimurium [12] = test: Mutagenic activity in Salmonella typhimurium at 315 to 5000 ug/plate by Ames test in presence of S9 fraction; type: toxicity, organism-based; settings: salmonella enterica subsp. enterica serovar typhimurium
Procedure, shortened: (§4)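 Ames test on the free carboxylic acid forms using multiple strains and strain TA100 of Salmonella typhimurium, at 315–5000 µg per plate, run with and without S9 metabolic activation.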

Salmonella typhimurium [13] = test: Mutagenic activity in Salmonella typhimurium at 315 to 5000 ug/plate by Ames test in absence of S9 fraction; type: toxicity, organism-based; settings: salmonella enterica subsp. enterica serovar typhimurium; procedure, shortened: as §4

SMILES: CCOc1cc(NC(=O)C2(NC(=O)c3ccc4c(C5CCCC5)c(-c5ncc(Cl)cn5)n(C)c4c3)CCC2)nnc1/C=C/C(=O)O
EC50 (Hepatitis C virus [1]): 360 nM | IC50 [2]: 80 nM | CC50 [3]: > 10000 nM | half-life at 2 µM [5]: 2.27 h | half-life at 2 µM [6]: 3.78 h | Papp A→B [7]: 1.6 ×10⁻⁶ cm/s | logD [10]: 3.4

SMILES: CCOc1nc(N)ccc1/C=C/C(=O)O
Activity (Salmonella typhimurium [12]): Non-toxic | Activity (Salmonella typhimurium [13]): Non-toxic

SMILES: CCOc1nc(N)cnc1/C=C/C(=O)O
Activity (Salmonella typhimurium [12]): Non-toxic | Activity (Salmonella typhimurium [13]): Non-toxic

Continued, in another order:

EC50 (Hepatitis C virus [1]): 40 nM | IC50 [2]: 63 nM | EC50 (Hepatitis C virus [4]): 89 nM | half-life at 2 µM [5]: 3.98 h | half-life at 2 µM [6]: > 5 h | Papp A→B [7]: 4.3 ×10⁻⁶ cm/s | concentration at 1 h [8]: 100 nM | concentration at 2 h [9]: 30 nM
SMILES: CCOc1nc(NC(=O)C2(NC(=O)c3ccc4c(C5CCCC5)c(-c5ncc(Cl)cn5)n(C)c4c3)CCC2)ncc1/C=C/C(=O)O
CC50 [3]: > 10000 nM

EC50 (Hepatitis C virus [1]): 20 nM | IC50 [2]: 100 nM | EC50 (Hepatitis C virus [4]): 34 nM | half-life at 2 µM [5]: 2.43 h | half-life at 2 µM [6]: > 5 h | Papp A→B [7]: 13 ×10⁻⁶ cm/s | concentration at 1 h [8]: 2100 nM | concentration at 2 h [9]: 900 nM | Kp at 2 h [11]: 5
SMILES: CCOc1nc(NC(=O)C2(NC(=O)c3ccc4c(C5CCCC5)c(-c5ncc(Cl)cn5)n(C)c4c3)CCC2)cnc1/C=C/C(=O)O
CC50 [3]: > 10000 nM
